Results: PMC7325368 (Journal of Clinical Oncology, 2020)
Values joined by “and” are separate entries in the source; they are usually repeats but may differ in a detail not shown here. Equal entries are not always repeated. Where two headings read alike, the source gives them in different places.

Tests used:
[1] = system: patients with advanced/metastatic solid tumors; experiment: Safety and tolerability; assay type: in vivo, human
[2] = system: B-RAF–mutated solid tumors; experiment: Antitumor activity; assay type: in vivo, human
[3] = system: K-RAS/N-RAS–mutated solid tumors; experiment: Antitumor activity; assay type: in vivo, human
[4] = system: B-RAF– or K-RAS/N-RAS–mutated solid tumors; assay type: in vivo, human
Procedure, shortened: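 Oral test compound once daily: escalation cohorts at 5–60 mg; expansion at 30 mg/d in 21-day cycles in patients with B-RAF or K-RAS/N-RAS mutations. Treatment continued until unacceptable toxicity or withdrawal, with treatment beyond progression allowed if clinically beneficial. Response and stable disease scored per RECIST v1.1, investigator-assessed in expansion. Time-to-event end points summarized by Kaplan-Meier estimators.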

[5] = Plasma pharmacokinetics in patients; assay type: in vivo; settings: human
Procedure, shortened: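 Oral test compound given as a single dose on cycle 1, day 1, then a 2-day treatment-free period for single-dose PK sampling, then once daily on days 4–24 and continuously in 21-day cycles. Doses were 10–60 mg. Plasma was sampled at prespecified time points on cycle 1, day 1 and cycle 2, day 1. Accumulation ratios for Cmax, AUC0-9 and AUC0-24 were taken as cycle 2/cycle 1.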

[6] = system: tumor FDG uptake in patients with solid tumors; experiment: FDG-PET-CT scans; assay type: in vivo, human
Procedure, shortened: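 Exploratory FDG uptake measured by FDG-PET-CT at screening and again on cycle 2, day 1 (± 3 days) in patients receiving the oral test compound once daily in 21-day cycles. Each patient's on-treatment uptake category was compared with the baseline scan.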

VEGFR2 = settings: inhibition of VEGFR2 ref 15; cited from earlier work
[7] = system: EGFR, DDR1, DDR2, EPHA3, FLT3, VEGFR2, ABL1, RET, EPHGA7, EPHB2, MNK2, and ZAK; settings: EPHGA7, EPHB2, MNK2, ZAK ref 15; cited from earlier work
B-RAF–mutated melanoma = settings: patients with B-RAF–mutated melanoma ref 12, 33; cited from earlier work
[8] = Dose Expansion (n = 96), 30 mg/d
[9] = B-RAF^mut patients (n = 53), both phases
[10] = K-RAS^mut/N-RAS^mut patients (n = 66), both phases
[11] = cycle 2, day 1, 34 patients (7 missing postbaseline results)
[12] = cycle 2, day 1 vs baseline, 1 patient

O=C1CCc2c(Oc3ccc4c(c3)[C@@H]3[C@H](O4)[C@H]3c3nc4ccc(C(F)(F)F)cc4[nH]3)ccnc2N1 [lifirafenib]
Patients with dose interruptions/reductions as a result of drug toxicity ([1]; 40 mg/d, typically between days 13 and 28 of cycle 1): 70% | TEAE Abdominal pain, upper, Any Grade ([1]; Dose Escalation (n = 35)): 4 (11.4) No. (%) | TEAE Abdominal pain, upper, Grade ≥ 3 ([1]; Dose Escalation (n = 35)): 0 (0.0) No. (%) | TEAE Gastroesophageal reflux disease, Any Grade ([1]; Dose Escalation (n = 35)): 6 (17.1) No. (%) | TEAE Gastroesophageal reflux disease, Grade ≥ 3 ([1]; Dose Escalation (n = 35)): 0 (0.0) No. (%) | TEAE Musculoskeletal chest pain, Any Grade ([1]; Dose Escalation (n = 35)): 6 (17.1) No. (%) | TEAE Musculoskeletal chest pain, Grade ≥ 3 ([1]; Dose Escalation (n = 35)): 0 (0.0) No. (%) | TEAE Palmoplantar erythrodysesthesia syndrome, Any Grade ([1]; Dose Escalation (n = 35)): 11 (31.4) No. (%) | TEAE Palmoplantar erythrodysesthesia syndrome, Grade ≥ 3 ([1]; Dose Escalation (n = 35)): 2 (5.7) No. (%) | TEAE Upper respiratory tract infection, Any Grade ([1]; Dose Escalation (n = 35)): 6 (17.1) No. (%) | TEAE Upper respiratory tract infection, Grade ≥ 3 ([1]; Dose Escalation (n = 35)): 0 (0.0) No. (%) | TEAE Urinary tract infection, Any Grade ([1]; Dose Escalation (n = 35)): 4 (11.4) No. (%) | TEAE Urinary tract infection, Grade ≥ 3 ([1]; Dose Escalation (n = 35)): 0 (0.0) No. (%) | TEAE γ-Glutamyl transferase increase, Any Grade ([1]; Dose Escalation (n = 35)): 6 (17.1) No. (%) | TEAE γ-Glutamyl transferase increase, Grade ≥ 3 ([1]; Dose Escalation (n = 35)): 4 (11.4) No. (%) | TEAE Abdominal pain, upper, Any Grade [1, 8]: 8 (8.3) No. (%) | TEAE Abdominal pain, upper, Grade ≥ 3 [1, 8]: 2 (2.1) No. (%) | TEAE Gastroesophageal reflux disease, Any Grade [1, 8]: 4 (4.2) No. (%) | TEAE Gastroesophageal reflux disease, Grade ≥ 3 [1, 8]: 0 (0.0) No. (%) | TEAE Musculoskeletal chest pain, Any Grade [1, 8]: 7 (7.3) No. (%) | TEAE Musculoskeletal chest pain, Grade ≥ 3 [1, 8]: 0 (0.0) No. (%) | TEAE Palmoplantar erythrodysesthesia syndrome, Any Grade [1, 8]: 20 (20.8) No. (%) | TEAE Palmoplantar erythrodysesthesia syndrome, Grade ≥ 3 [1, 8]: 1 (1.0) No. (%) | TEAE Upper respiratory tract infection, Any Grade [1, 8]: 5 (5.2) No. (%) | TEAE Upper respiratory tract infection, Grade ≥ 3 [1, 8]: 0 (0.0) No. (%) | TEAE Urinary tract infection, Any Grade [1, 8]: 10 (10.4) No. (%) | TEAE Urinary tract infection, Grade ≥ 3 [1, 8]: 1 (1.0) No. (%) | TEAE γ-Glutamyl transferase increase, Any Grade [1, 8]: 4 (4.2) No. (%) | TEAE γ-Glutamyl transferase increase, Grade ≥ 3 [1, 8]: 4 (4.2) No. (%) | Time to occurrence of dose-limiting thrombocytopenia ([1]; after initial dosing, dose escalation): 2-3 weeks | Patients who experienced reversible DLTs ([1]; among patients eligible for DLT assessment (n = 31), dose escalation): 6 patients | DLT: grade 3 increased ALT ([1]; dose escalation): 1 n | DLT: grade 4 thrombocytopenia ([1]; dose escalation): 5 n | Grade ≥ 3 treatment-related TEAE fatigue ([1]; dose escalation): 11.4% | Grade ≥ 3 treatment-related TEAE hypertension ([1]; dose escalation): 11.4% | Grade ≥ 3 treatment-related TEAE thrombocytopenia ([1]; dose escalation): 14.3% | Patients with TEAEs that led to discontinuation ([1]; dose escalation (n = 35), five patients): 14.3% | Patients with grade ≥ 3 TEAEs (including DLTs) ([1]; dose escalation, 26 patients): 74.3% | Share of patients reporting grade ≥ 3 TEAEs ([1]; dose escalation, 40, 50, and 60 mg/d cohorts): 61.5% | Share of patients reporting grade ≥ 3 TEAEs ([1]; dose escalation, lower-dose cohorts): 38.5% | Dose-limiting thrombocytopenia that occurred at 40 and 60 mg/d ([1]; dose escalation, n = 2 each (eighty percent)): 4 of 5 | Maximum tolerated dose (MTD) ([1]; dose escalation, once-daily oral dosing): 40 mg/day | Grade ≥ 3 treatment-related AE fatigue ([1]; dose expansion): 7.3% | Grade ≥ 3 treatment-related AE hypertension ([1]; dose expansion): 8.3% | Patients with TEAEs that led to discontinuation ([1]; dose expansion (n = 96), 19 patients): 19.8% | Patients with serious TEAEs ([1]; dose expansion (n = 96), 56 patients): 58.3% | Patients with grade ≥ 3 TEAEs ([1]; dose expansion (n = 96), 68 patients): 70.8% | Patients with AEs that led to a dose adjustment ([1]; dose expansion, fifty patients): 52% | Patients with TEAEs that led to death (considered unrelated to treatment) ([1]; dose expansion, four patients, 6 TEAEs): 4.2% | Cutaneous SCC or keratoacanthoma ([1]; during the entire study): not reported | DLTs that occurred at doses ≥ 40 mg/d ([1]; of 6 patients with DLTs, dose escalation): 5 patients | Time to platelet count recovery ([1]; platelet transfusion or prednisolone and withholding of lifirafenib): 6 to 20 days | Patients with duration of treatment > 1 year ([2]; B-RAF mutations): 10 n | DCR ([2]; B-RAF^V600–mutated thyroid cancer (3 patients)): 100% | ORR ([2]; B-RAF^V600–mutated thyroid cancer, one of 3 patients confirmed PR): 33.3% | Best overall response (confirmed): CR [2, 9]: 1 (1.9) No. (%) | Best overall response (confirmed): NE/missing [2, 9]: 9 (17.0) No. (%) | Best overall response (confirmed): PD [2, 9]: 8 (15.1) No. (%) | Best overall response (confirmed): SD [2, 9]: 27 (50.9%) No. (%) and 27 (50.9) No. (%) | Disease control rate (CR + PR + SD) [2, 9]: 36 (67.9) No. (%) | Objective response rate (CR + PR) [2, 9]: 9 (17.0) No. (%) | Patients with confirmed PR ([2]; B-RAF–mutated thyroid cancer/PTC): 2 n | Patients with confirmed PR ([2]; human, in vivo): 1 n | Patients with confirmed PR ([3]; K-RAS codon 12–mutated NSCLC, 30 mg/d): 1 n | Patients with duration of treatment > 1 year ([3]; K-RAS mutations): 5 n | Patients with confirmed responses ([3]; K-RAS mutations, entire study): 2 patients | Responses ([3]; K-RAS/N-RAS–mutated colorectal cancer (n = 20)): No responses | Best overall response (confirmed): CR [3, 10]: 0 No. (%) | Best overall response (confirmed): NE/missing [3, 10]: 15 (22.7) No. (%) | Best overall response (confirmed): PD [3, 10]: 16 (24.2) No. (%) | Best overall response (confirmed): PR [3, 10]: 2 (3.0) No. (%) | Best overall response (confirmed): SD [3, 10]: 33 (50.0) No. (%) | Disease control rate (CR + PR + SD) [3, 10]: 35 (53.0) No. (%) | Objective response rate (CR + PR) [3, 10]: 2 (3.0) No. (%) | Patients with SD ([3]; K-RAS– or N-RAS–mutated CRC): Twelve | Patients with SD ([3]; K-RAS–mutated NSCLC (codon 12 mutated and K-RAS G13D, n = 1 each)): 2 patients | Patients with SD ([3]; K-RAS–mutated endometrial cancer (codon 12 mutated, n = 4; codon 2 mutated, n = 1)): 5 patients | Patients with confirmed PR ([3]; K-RAS–mutated endometrial cancer, 20 mg/d): 1 n | ORR ([3]; patients with K-RAS mutations, entire study): 3.4% | Patients with SD ([3]; patients with K-RAS mutations, entire study, 32 patients): 54.2% | Patients with confirmed clinical responses ([4]; dose escalation, n = 3, all had FDG-PET-CT responses): 8.6% | Median DoR ([4]; dose escalation, 95% CI, 6.8 to 31.7 months): 31.7 months | Median DoR ([4]; dose expansion, 95% CI, 1.9 months to not reached): 11.1 months | Median duration of SD ([4]; dose expansion, 95% CI, 3.5 to 4.9 months): 4.1 months | half-life ([5]; oral): 15 to 59 h | Tmax ([5]; po): 3 h | Patients with high FDG uptake [6, 11]: 15 patients | Patients with low FDG uptake [6, 11]: 1 patient | Patients with moderate FDG uptake [6, 11]: 10 patients | Patients with no FDG uptake [6, 11]: 1 patient | Patients who changed from high to low FDG uptake [6, 12]: 2.9% | Patients who changed from low to no FDG uptake [6, 12]: 2.9% | Patients who changed from high to moderate FDG uptake ([6]; cycle 2, day 1 vs baseline, 7 patients): 20.6% | Patients with partial metabolic reduction per EORTC criteria ([6]; dose escalation): 11 patients | Patients with complete metabolic reduction ([6]; dose escalation, B-RAF mutation, 40 mg/d): 1 patient | Patients with partial/complete metabolic reductions by FDG-PET-CT scan ([6]; dose escalation, of 34 patients): 12 patients | Patients with partial/complete metabolic reduction who received ≥ 30 mg/d ([6]; of 12 patients with metabolic reductions): 11 patients | IC50 (VEGFR2): 108 nM | IC50s relative to that for B-RAF^V600E [7]: ≤ 10 fold

CC(C)(C)c1nc(-c2cccc(NS(=O)(=O)c3c(F)cccc3F)c2F)c(-c2ccnc(N)n2)s1 [dabrafenib]
DCR (B-RAF–mutated melanoma): 91% | ORR (B-RAF–mutated melanoma): 50%

CCCS(=O)(=O)Nc1ccc(F)c(C(=O)c2c[nH]c3ncc(-c4ccc(Cl)cc4)cc23)c1F [vemurafenib]
ORR (B-RAF–mutated melanoma): 48%
